Test results as given in ChEMBL document CHEMBL5303300, “EUbOPEN Chemogenomics Library - Multiplex” (2023).
“And” between values parts separate entries of the source, which are not always exact repeats. Equal entries are not always repeated.

Tests used:
HEK-293T = assay: Multiplex assay against HEK293T; type: toxicity, cell-based; conditions: human, number of replicates 2
In short: (§1)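 Hoechst33342, BioTracker Green Microtubule Cytoskeleton Dye, MitoTracker Red and Annexin V Alexa Fluor 680 were added to live cells at seeding, and imaging on a CQ1 microscope at 37°C and 5% CO2 followed compound addition. Gating by CellPathfinder machine learning separated cells into Hoechst high-intensity objects or normal cells, then normal cells into healthy, pyknosed or fragmented nuclei, then pyknosed cells into mitotic or apoptotic. Per cents of healthy-nucleus cells are reported for the tubulin, mitochondrial-mass and membrane-permeability phenotypes.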

U2OS = assay: Multiplex assay against U2OS; type: toxicity, cell-based; conditions: human, number of replicates 2; in short: as §1
[1] = 24 h, 1 µM, compound concentration 1 uM
[2] = 24 h, 10 µM, compound concentration 10 uM
[3] = 48 h, 1 µM, compound concentration 1 uM
[4] = 48 h, 10 µM, compound concentration 10 uM
[5] = 12 h, 1 µM, compound concentration 1 uM
[6] = 12 h, 10 µM, compound concentration 10 uM

For COc1cc2nc(-c3cc(F)ccc3O)nc(N[C@@H]3CNC[C@H]3C(C)(C)O)c2cc1OC.Cl.Cl, the “Population Pyknosed Nuclei (%)” value (HEK-293T; [1]) was 7% and 8%, the “Population Tubulin-Different-Phenotype (%)” value (HEK-293T; [1]) was 63% and 68% and the “Total Cell Count” value (HEK-293T; [1]) was 1032 and 692. For the same molecule, the “Population Apoptotic (%)” value (HEK-293T; [2]) was 87% and 80%, the “Population Fragmented Nuclei (%)” value (HEK-293T; [2]) was 4% and 2% and the “Population Healthy Nuclei (%)” value (HEK-293T; [2]) was 50% and 51%. For the same molecule, the “Population Hoechst High Intensity Objects (%)” value (HEK-293T; [2]) was 20% and 25%, the “Population Membrane Permeable-Phenotype (%)” value (HEK-293T; [2]) was 6% and 4% and the “Population Mitochondria Different-Phenotype (%)” value (HEK-293T; [2]) was 65% and 68%. For the same molecule, the “Population Mitotic Cells (%)” value (HEK-293T; [2]) was 12% and 20%, the “Population Normal (%)” value (HEK-293T; [2]) was 79% and 74% and the “Population Pyknosed Nuclei (%)” value (HEK-293T; [2]) was 45%. The “Population Tubulin-Different-Phenotype (%)” value (HEK-293T; [2]) was 84% and 89%, the “Total Cell Count” value (HEK-293T; [2]) was 441 and 428 and the “Population Apoptotic (%)” value (HEK-293T; [3]) was 22% and 35%. The “Population Fragmented Nuclei (%)” value (HEK-293T; [3]) was 14% and 7%, the “Population Healthy Nuclei (%)” value (HEK-293T; [3]) was 82% and 88% and the “Population Hoechst High Intensity Objects (%)” value (HEK-293T; [3]) was 9% and 11%. For the same molecule, the “Population Membrane Permeable-Phenotype (%)” value (HEK-293T; [3]) was 3% and 1%, the “Population Mitochondria Different-Phenotype (%)” value (HEK-293T; [3]) was 1% and 3% and the “Population Mitotic Cells (%)” value (HEK-293T; [3]) was 77% and 64%. For the same molecule, the “Population Normal (%)” value (HEK-293T; [3]) was 90% and 88%, the “Population Pyknosed Nuclei (%)” value (HEK-293T; [3]) was 3% and 4% and the “Population Tubulin-Different-Phenotype (%)” value (HEK-293T; [3]) was 26% and 35%. The “Total Cell Count” value (HEK-293T; [3]) was 2589 and 1346, the “Population Apoptotic (%)” value (HEK-293T; [4]) was 85% and 77% and the “Population Fragmented Nuclei (%)” value (HEK-293T; [4]) was 4% and 3%. The “Population Healthy Nuclei (%)” value (HEK-293T; [4]) was 32% and 30%, the “Population Hoechst High Intensity Objects (%)” value (HEK-293T; [4]) was 21% and 24% and the “Population Membrane Permeable-Phenotype (%)” value (HEK-293T; [4]) was 6% and 5%. The “Population Mitochondria Different-Phenotype (%)” value (HEK-293T; [4]) was 58%, the “Population Mitotic Cells (%)” value (HEK-293T; [4]) was 14% and 22% and the “Population Normal (%)” value (HEK-293T; [4]) was 78% and 75%. The “Population Pyknosed Nuclei (%)” value (HEK-293T; [4]) was 62% and 66%, the “Population Tubulin-Different-Phenotype (%)” value (HEK-293T; [4]) was 82% and 81% and the “Total Cell Count” value (HEK-293T; [4]) was 411 and 392. For the same molecule, the “Population Apoptotic (%)” value (U2OS; [5]) was 100% and 76%, the “Population Healthy Nuclei (%)” value (U2OS; [5]) was 57% and 82% and the “Population Hoechst High Intensity Objects (%)” value (U2OS; [5]) was 0%. For the same molecule, the “Population Membrane Permeable-Phenotype (%)” value (U2OS; [5]) was 21% and 13%, the “Population Mitochondria Different-Phenotype (%)” value (U2OS; [5]) was 18% and 27% and the “Population Mitotic Cells (%)” value (U2OS; [5]) was 0% and 23%. For the same molecule, the “Population Normal (%)” value (U2OS; [5]) was 100% and 99%, the “Population Pyknosed Nuclei (%)” value (U2OS; [5]) was 17% and 10% and the “Population Tubulin-Different-Phenotype (%)” value (U2OS; [5]) was 46% and 30%. For the same molecule, the “Population Apoptotic (%)” value (U2OS; [6]) was 96% and 91%, the “Population Fragmented Nuclei (%)” value (U2OS; [6]) was 14% and 11% and the “Population Healthy Nuclei (%)” value (U2OS; [6]) was 5% and 3%. For the same molecule, the “Population Hoechst High Intensity Objects (%)” value (U2OS; [6]) was 0%, the “Population Membrane Permeable-Phenotype (%)” value (U2OS; [6]) was 100% and the “Population Mitochondria Different-Phenotype (%)” value (U2OS; [6]) was 50% and 66%. The “Population Mitotic Cells (%)” value (U2OS; [6]) was 3% and 8%, the “Population Normal (%)” value (U2OS; [6]) was 100% and the “Population Pyknosed Nuclei (%)” value (U2OS; [6]) was 79% and 85%. The “Population Tubulin-Different-Phenotype (%)” value (U2OS; [6]) was 100%, the “Population Apoptotic (%)” value (U2OS; [1]) was 83% and 85% and the “Population Fragmented Nuclei (%)” value (U2OS; [1]) was 23% and 9%. For the same molecule, the “Population Healthy Nuclei (%)” value (U2OS; [1]) was 65% and 74%, the “Population Hoechst High Intensity Objects (%)” value (U2OS; [1]) was 0% and the “Population Membrane Permeable-Phenotype (%)” value (U2OS; [1]) was 26% and 12%. For the same molecule, the “Population Mitochondria Different-Phenotype (%)” value (U2OS; [1]) was 23% and 34%, the “Population Mitotic Cells (%)” value (U2OS; [1]) was 16% and 14% and the “Population Normal (%)” value (U2OS; [1]) was 100%. The “Population Pyknosed Nuclei (%)” value (U2OS; [1]) was 11% and 16%, the “Population Tubulin-Different-Phenotype (%)” value (U2OS; [1]) was 47% and 34% and the “Population Apoptotic (%)” value (U2OS; [2]) was 91% and 90%. The “Population Fragmented Nuclei (%)” value (U2OS; [2]) was 14% and 22%, the “Population Healthy Nuclei (%)” value (U2OS; [2]) was 3% and 0% and the “Population Hoechst High Intensity Objects (%)” value (U2OS; [2]) was 2% and 0%. For the same molecule, the “Population Mitotic Cells (%)” value (U2OS; [2]) was 8% and 9%, the “Population Normal (%)” value (U2OS; [2]) was 97% and 100% and the “Population Pyknosed Nuclei (%)” value (U2OS; [2]) was 82% and 77%. The “Population Apoptotic (%)” value (U2OS; [3]) was 84% and 94%, the “Population Fragmented Nuclei (%)” value (U2OS; [3]) was 17% and 6% and the “Population Healthy Nuclei (%)” value (U2OS; [3]) was 52% and 77%. The “Population Hoechst High Intensity Objects (%)” value (U2OS; [3]) was 0%, the “Population Membrane Permeable-Phenotype (%)” value (U2OS; [3]) was 12% and 9% and the “Population Mitochondria Different-Phenotype (%)” value (U2OS; [3]) was 27% and 34%. For the same molecule, the “Population Mitotic Cells (%)” value (U2OS; [3]) was 15% and 5%, the “Population Normal (%)” value (U2OS; [3]) was 100% and the “Population Pyknosed Nuclei (%)” value (U2OS; [3]) was 30% and 15%. The “Population Tubulin-Different-Phenotype (%)” value (U2OS; [3]) was 24% and 34%, the “Population Apoptotic (%)” value (U2OS; [4]) was 96% and 89% and the “Population Fragmented Nuclei (%)” value (U2OS; [4]) was 10% and 19%. The “Population Healthy Nuclei (%)” value (U2OS; [4]) was 3% and 4%, the “Population Hoechst High Intensity Objects (%)” value (U2OS; [4]) was 0% and the “Population Membrane Permeable-Phenotype (%)” value (U2OS; [4]) was 100% and 85%. The “Population Mitochondria Different-Phenotype (%)” value (U2OS; [4]) was 100% and 71%, the “Population Mitotic Cells (%)” value (U2OS; [4]) was 4% and 10% and the “Population Normal (%)” value (U2OS; [4]) was 100% and 99%. For the same molecule, the “Population Pyknosed Nuclei (%)” value (U2OS; [4]) was 86% and 76% and the “Population Tubulin-Different-Phenotype (%)” value (U2OS; [4]) was 100% and 85%.
